M4 PAM = human M4 muscarinic receptor positive allosteric modulators, primary screen, CHO-K1 cells, Fluo-8 calcium fluorescence; Muscarinic acetylcholine receptor M4 (Homo sapiens), P08173; activation, % at 3 µM; CHO-K1 hM4/Gqi5, ACh EC20; 0% = ACh EC20, 100% = maximal ACh; 0.4% of 360,000 active;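 active means activation above its plate's cutoff, the mean activation of sample wells plus 3 SD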
CHRM4 antagonist = human M4 muscarinic receptor antagonists, primary screen, CHO cells, Fluo-8 calcium fluorescence | AID 624125, 2012 | CHO-hM4 cells, ACh EC80 | inhibition, % at 3 µM | 0.73% of 360,000 active | Muscarinic acetylcholine receptor M4 (Homo sapiens), P08173;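 active means inhibition above its plate's cutoff, the mean inhibition of sample wells plus 3 SD, cut at about 27% in these data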;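 further: 0% = acetylcholine EC80 with DMSO and 100% = DMSO without agonist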
CHRM4 agonist = human M4 muscarinic receptor agonists, primary screen, CHO-K1 cells, Fluo-8 calcium fluorescence; CHO-K1 hM4/Gqi5; vehicle 0%, full acetylcholine response 100%; activation, % at 3 µM; 0.14% of 360,000 active;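 active means activation above the run mean over all test wells plus 3 SD, cut at about 32% in these data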;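 further: peak over basal fluorescence ratio per well then scaled between controls; 0% = DMSO wells and 100% = acetylcholine at EC100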
M5 PAM = human M5 muscarinic receptor positive allosteric modulators, primary screen, CHO-K1 cells, Fluo-8 calcium fluorescence. activation, % at 3 µM. 0.3% of 360,000 active. CHO-K1 hM5, ACh EC20 PAM; 0% = ACh EC20, 100% = ACh EC100. Muscarinic acetylcholine receptor M5 (Homo sapiens), P08912;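 active means activation above the run cutoff, the mean activation of all test compounds plus 3 SD, cut at about 18% in these data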
Target sequence (P08912 whole entry, looked up): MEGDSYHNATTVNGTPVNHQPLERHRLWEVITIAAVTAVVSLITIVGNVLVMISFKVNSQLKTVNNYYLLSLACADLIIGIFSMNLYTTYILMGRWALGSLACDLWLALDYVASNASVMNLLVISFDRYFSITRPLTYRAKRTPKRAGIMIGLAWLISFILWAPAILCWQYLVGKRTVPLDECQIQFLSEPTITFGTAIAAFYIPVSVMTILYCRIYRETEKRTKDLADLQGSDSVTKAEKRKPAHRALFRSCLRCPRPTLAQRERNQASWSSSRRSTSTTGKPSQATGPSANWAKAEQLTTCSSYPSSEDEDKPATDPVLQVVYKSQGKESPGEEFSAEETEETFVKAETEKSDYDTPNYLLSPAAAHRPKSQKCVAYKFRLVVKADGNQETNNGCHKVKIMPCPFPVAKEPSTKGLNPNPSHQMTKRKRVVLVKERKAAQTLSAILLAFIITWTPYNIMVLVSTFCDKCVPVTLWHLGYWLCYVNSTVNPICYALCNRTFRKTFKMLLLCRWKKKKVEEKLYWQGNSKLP
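Probe or stimulus: acetylcholine, EC20 level; Assay system: human M5 receptor in CHO-K1 cells; Schedule: compound preincubation 140 s before EC20 acetylcholine addition; Technique: intracellular calcium via Fluo-8 fluorescence; Dosing: single-point, 3 µM nominal; Read-out basis: percent activation from peak-over-basal fluorescence ratio, scaled EC20-to-EC100 acetylcholine; Repeats: one well per compound, no replicates.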
CHRM5 antagonist = human M5 muscarinic receptor antagonists, primary screen, CHO cells, Fluo-8 calcium fluorescence | inhibition, % at 3 µM | Muscarinic acetylcholine receptor M5 (Homo sapiens), P08912 | CHO-hM5 cells, ACh EC80 | 0.59% of 360,000 active | AID 624040, 2012;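 active means inhibition above a per-plate cutoff, the mean of that plate's test compounds plus 3 SD, cut at about 27% in these data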;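 further: 0% = acetylcholine EC80 with DMSO and 100% = DMSO without agonist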
M5 ag = human M5 muscarinic receptor agonists, primary screen, CHO-K1 cells, Fluo-8 calcium fluorescence | 0.19% of 360,000 active | activation, % at 3 µM | CHO-K1 hM5 cells; 0% DMSO wells, 100% maximal acetylcholine response;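 active means activation above the run's mean over test compounds plus 3 SD, cut at about 23% in these data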;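 further: signal is peak over basal fluorescence ratio across the kinetic read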
* = called active by the depositor. Hits are enriched below; roughly 1.8% of the tested compounds scored in any of these assays.

SMILES	M4 PAM	CHRM4 antagonist	CHRM4 agonist	M5 PAM	CHRM5 antagonist	M5 ag
CCC(C)(C)C(=O)Nc1ncc(S(=O)(=O)c2ccc([N+](=O)[O-])cc2)s1	-5	5	12	-9	9	16
Cc1ccc2c(C(=O)CN3CCOCC3)c(C)[nH]c2c1	10	-10	0	25*	-12	2
CC(=O)c1csc(CS(=O)(=O)c2ccccn2)n1	-11	12	12	20*	26	4
CC(=O)NC1CC2CCCC(C1)N2C(=O)Nc1ccc(Cl)cc1 (stereo not given)	3	-5	2	-1	1	1
O=C1Cc2ccccc2Sc2ccccc21	3	10	0	0	-6	-6
CCOc1ccc2cc(S(=O)(=O)N3CCCCC3)ccc2c1	0	12	1	-1	4	-4
COc1ccc(C(CNC(=O)c2cccc(NS(=O)(=O)c3ccc(C)c(F)c3)c2)N(C)C)cc1 (stereo not given)	-9	-4	3	-7	11	-7
CCOC(=O)Nc1nnc(Cc2ccc(Cl)c(Cl)c2)s1	22*	-9	2	1	9	1
CC(C)(CC(=O)N1CCN(c2ccc(Cl)cc2)CC1)CC1=NS(=O)(=O)c2ccccc2N1	-18	26*	22	-23	28*	8
CC(C)CN(Cc1c(O)ccc2c3c(c(=O)oc12)CCC3)CC(C)C	-30	28*	-1	6	-10	-2
COc1ccc(C2/C=C\CN(C(=O)c3ccc(C)cc3)CC(=O)N2Cc2ccc(F)cc2)cc1 (stereo not given)	14	-3	2	18*	0	1
COc1ccc(C2Oc3ccccc3N2C(C)=O)cc1 (stereo not given)	-1	31*	1	1	11	-2
CCC1=NN(C(=O)c2ccc(C)cc2)C(O)(c2ccc(Br)cc2)C1 (stereo not given)	4	0	-1	0	-2	-2
CN(C)CCNC(=O)COc1ccc(C23CC4CC(CC(C4)C2)C3)cc1	7	3	9	-1	11	0
O=C(c1ccc(OC2CCN(Cc3ccccc3C(F)(F)F)CC2)cc1)N1CCCCC1	-10	-1	2	-7	29*	-5
COc1cc(/C=C2/C(=O)CNC2=O)ccc1O	2	1	0	6	-3	1
O=C(C1CCCCC1)N1CCN=C1SCc1cccc([N+](=O)[O-])c1	-17	32*	0	-2	0	-9
COC(=O)c1ccccc1N=C(SC)N(C)C	5	-2	0	8	-5	1
O=C(Nc1ccc(Cl)cc1)Nc1nnc(CSc2ccc(Cl)cc2)s1	-4	6	2	0	-6	0
CC(C)C[C@@H](CN1CCC[C@H]1CN1C(=O)C(=O)NC[C@@H]1Cc1ccccc1)N1C[C@H](Cc2ccc(O)cc2)N(CC2CCCCCC2)C(=O)C1=O	18	-10	0	8	-4	1
O=C1NC[C@@H](CCCCN2C[C@H](Cc3ccccc3)N(CC3CCCCC3)C(=O)C2=O)N(CC2CCCCC2)C1=O	7	-12	59*	-3	3	11
CC1CCc2c(sc(/N=C/N(C)C)c2C#N)C1 (stereo not given)	3	-3	0	20*	-10	-6
O=[N+]([O-])c1cnc(Sc2ccncn2)c([N+](=O)[O-])c1	-3	-8	3	-1	-4	3
Cc1ccc(OCC(=O)N(Cc2ccco2)C2CCS(=O)(=O)C2)cc1C (stereo not given)	7	-7	2	1	-2	3
NC(=O)CC(NC(=O)Cc1cccc2ccccc12)c1ccc(NCc2ccc(F)c(F)c2)c([N+](=O)[O-])c1 (stereo not given)	24*	-26	2	2	3	-3
SMILES	M4 PAM	CHRM4 antagonist	CHRM4 agonist	M5 PAM	CHRM5 antagonist	M5 ag
CCOC(=O)C1=C(C)N(CCCC(=O)O)C(=O)NC1c1ccccc1 (stereo not given)	5	1	1	-1	11	3
C/C(CC(=O)Nc1ccccn1)=N\NC(=O)c1cnccn1	-4	-6	0	1	6	2
COc1ccc(C(=O)Oc2ccc3ccc(=O)oc3c2)cc1	3	-16	8	-4	2	-2
Cc1c(C(=O)Nc2cc(F)ccc2F)sc2nc3n(c(=O)c12)CCCCC3	6	-12	1	-4	-1	-1
O=C(OCCN1CCCCC1)C1(c2ccccc2)CCCC1	-25	91*	1	-18	99*	-11
COC1=CC(C)C2CC3OC(O)CC4C(C)=C(OC)C(=O)C(C2(C)C1=O)C34C (stereo not given)	5	-10	2	-5	1	4
O=C(NC1CCCC1)C(C1CC1)n1c(C2CC2)nc2ccccc21 (stereo not given)	23*	-13	1	3	0	0
Cc1csc(C(=O)O)c1NC(=O)c1ccc(F)cc1	0	-13	1	-3	12	-2
Cc1ccc(Nc2ncc3c(n2)CC(c2ccco2)CC3=O)c(C)c1 (stereo not given)	29*	1	0	5	-4	-2
Fc1ccc2[nH]c3c(NCc4ccccc4)ncnc3c2c1	-10	9	23	-16	37*	10
CC(C)C(=O)Nc1ccc(S(=O)(=O)N2CCC(c3nc4ccccc4[nH]3)CC2)cc1	2	3	0	-1	10	-2
COc1ccc(OCCSc2nc3nc(C)cc(C)n3n2)cc1	0	5	0	1	1	4
CC1CN(C)C(C)c2c1oc1ccc(N)cc21 (stereo not given)	5	-10	1	20*	-3	-1
CCN(CC)CCOC(=O)c1ccc(NC(=O)C2(c3ccccc3)CCCC2)cc1	-13	21	3	-41	36*	-15
CCOCCCN(C(=O)Cn1nnc(-c2ccc(C)o2)n1)C(C(=O)NC1CCCC1)c1ccc(C)o1 (stereo not given)	5	-29	1	2	9	-2

Screening results (PubChem)
